The text below walks through data of PMC4007056 (Molecular cancer therapeutics, 2014).

Experiment [1] concerns intracranial HIFko tumors. The experiment can be described thus: in vivo homing of intravenously injected phage. Further details: species or system mouse. The conditions noted are these: intravenous injection; compared to control phage; mean of three experiments. The method, boiled down:
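T7Select415-1 phage displaying the peptide were injected into the tail vein of mice bearing intracranial HIFko tumors and circulated 15 min. Tissues were excised and phage recovered and amplified in E. coli BLT5615. Non-recombinant control phage was injected into a separate mouse, and homing was expressed relative to it. Mean of three experiments, ±SEM.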

The subject of experiment [2] is i.c. HIFko tumor derived cell suspension. Kind of experiment: ex vivo binding of individual phage to tumor-derived cell suspension. The experiment is classed as cell-based, mouse. To be noted: cell suspension from tumor containing brain relative to normal brain.
Experiment [3] concerns orthotopic MDA-MB-231 human breast cancer xenografts. Kind of experiment: in vivo homing of fluorescein-conjugated peptide, MDA-MB-231 xenografts. The conditions noted are these: fluorescein-conjugated peptide i.v., 60 min. On the set-up: species or system mouse. The method, boiled down:
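Athymic female Balb/c nu-nu mice (4–6 wk) bearing xenografts received fluorescein-labelled peptide intravenously, circulated one hour. Frozen sections (5–10 µm) were stained with rabbit anti-FITC and anti-PECAM-1 antibodies, Alexa-conjugated secondaries and DAPI, then examined under a fluorescence microscope.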

Experiment [4] concerns subcutaneous tumors established from the HIFko cells. The experiment can be described thus: in vivo homing of fluorescein-conjugated peptide, subcutaneous HIFko tumors. Further details: species or system mouse. The conditions noted are these: fluorescein-conjugated peptide i.v., 60 min. The method, boiled down: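 Athymic female Balb/c nu-nu mice (4–6 wk) were grafted subcutaneously on the abdominal side with 5×10^6 HIFko cells. Fluorescein-labelled peptide was given intravenously and circulated one hour. Frozen tissue sections (5–10 µm) were stained with rabbit anti-FITC antibody, Alexa-conjugated secondary antibody and DAPI, then viewed by fluorescence microscopy.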

The subject of experiment [5] is intracranial U87MG human glioma. Kind of experiment: in vivo homing of fluorescein-conjugated peptide, i.c. U87MG glioma. On the set-up: species or system mouse. To be noted: fluorescein-conjugated peptide i.v., 60 min. The method, boiled down:
(§1)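 Athymic female Balb/c nu-nu mice (4–6 wk) with intracranial tumors, used 10–21 days after inoculation. Fluorescein-labelled peptide (100 µM, 100 µl/animal) was injected into the tail vein and circulated 60 min. Mice were perfused through the […] and tumors excised. Frozen sections (5–10 µm) were stained with rabbit anti-FITC, anti-PECAM-1 for vessels and DAPI, then examined by fluorescence microscopy.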

Experiment [6] has as its system i.c. tumors derived from MDGI expressing U87MG cells. Format: in vivo, mouse. To be noted: MDGI expressing versus control U87MG tumors; fluorescein-conjugated peptide i.v.
The subject of experiment [7] is rat BT4C glioma xenografts. The experiment can be described thus: in vivo homing of fluorescein-conjugated peptide, BT4C glioma. Further details: species or system mouse. To be noted: fluorescein-conjugated peptide i.v., 60 min. The method, boiled down: as §1
For experiment [8], the system named is tumors derived from VEGF-expressing HIFko cells. The experiment can be described thus: in vivo homing of fluorescein-conjugated peptide, VEGF-expressing HIFko tumors. The conditions noted are these: fluorescein-conjugated peptide i.v., 60 min; i.c. tumors. Further details: species or system mouse. The method, boiled down:
as §1

Experiment [9] has as its system intracranial HIFko tumors. The experiment can be described thus: treatment of intracranial HIFko tumor-bearing mice with targeted Cbl. Format: in vivo, mouse. The method, boiled down:
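Athymic female Balb/c nu-nu mice (4–6 wks) bearing intracranial HIFko tumours were randomised to groups of 4 from day 5 post-implantation. They received i.v. PBS, peptide–drug conjugate (5 mg/kg), or free drug at the same molar amount, every second day. Body weight was monitored, and mice were sacrificed once weight loss exceeded 10%.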

Turning to CGLSGLGVA [phage 36], the “accumulation in other organs (liver, kidney, lung, normal brain)” value in experiment [1] is on record as “negligible accumulation”. Further, the “brain tumor to normal brain ratio of ex vivo phage binding” value in experiment [2] is “over 80”.
For CSESGLGVA [phage 34], the “brain tumor to normal brain ratio of ex vivo phage binding” value in [2] is on record as “about 13”.
For the substance H-ACGLSGLGVA-NH2 [CooP], the “homing to MDA-MB-231 human breast cancer xenografts” value in experiment [3] is “No CooP peptide was detected”. The “homing to subcutaneous HIFko tumors” value in [4] is “did not home”. Further, the “homing to intracranial U87MG human glioma” value in [5] is “homed”. Moreover, the “effect of MDGI-expression on peptide homing to i.c. U87MG tumors” value in [6] was “substantially increased”. For the same substance, the “homing to rat BT4C glioma xenografts” value in experiment [7] was “homed”. Moreover, the “homing to tumors derived from VEGF-expressing HIFko cells” value in experiment [8] was “did not home”.
For “NH2-CGLSGLGVAGGMVRRFLVTLRIRRACGPPRVRVK(^εCbl)-CONH2 [CooP-CPP-Cbl]”, the “signs of tumor burden” value in experiment [9] (5 mg/kg i.v. every second day from d5) is on record as “did not show any signs of tumor burden”. Also, the body weight course result in experiment [9] (5 mg/kg i.v. every second day from d5, 4 mice/group) was “gained weight”. For the same substance, in [9] (5 mg/kg i.v. every second day from d5, versus saline and free Cbl), the “life span of the animals” value was “prolonged the life span”. The “size of the primary tumor versus control groups” value in experiment [9] (5 mg/kg i.v. every second day, four sections/animal) was “no difference”.
